From ChEMBL document CHEMBL4706541, “Design and synthesis of 1H-indazole-3-carboxamide derivatives as potent and selective PAK1 inhibitors with anti-tumour migration and invasion activities” (Eur J Med Chem, 2020) come the findings set out here.

In test [1] the target is Tyrosine-protein kinase receptor UFO (Homo sapiens) (UniProt P30530). The test is described as follows: Inhibition of AXL (unknown origin) assessed as residual activity at 0.1 uM preincubated for 20 min followed by [gamma33P]ATP addition and measured after 120 mins by Hotspot assay relative to control. The conditions noted are these: time 140.0 min. A digest of the protocol:
(§1)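 Radiometric HotSpot kinase assay. Kinase and substrate are combined in 20 mM Hepes pH 7.5, 10 mM MgCl2, 1 mM EGTA, 0.02% Brij35, 0.02 mg/mL BSA, 0.1 mM Na3VO4, 2 mM DTT and 1% DMSO. Compound is added and preincubated 20 min at room temperature. The reaction starts with ATP plus 33P-ATP at 10 µM final and runs 120 min at 25 °C. Filter-binding read-out, given as % activity remaining versus DMSO.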

Test [2] has as its target Epidermal growth factor receptor (Homo sapiens) (UniProt P00533). Nature of the test: Inhibition of EGFR (unknown origin) assessed as residual activity at 0.1 uM preincubated for 20 min followed by [gamma33P]ATP addition and measured after 120 mins by Hotspot assay relative to control. The conditions noted are these: time 140.0 min. A digest of the protocol: as §1
Test [3] has as its target Mast/stem cell growth factor receptor Kit (Homo sapiens) (UniProt P10721). Nature of the test: Inhibition of c-Kit (unknown origin) assessed as residual activity at 0.1 uM preincubated for 20 min followed by [gamma33P]ATP addition and measured after 120 mins by Hotspot assay relative to control. The conditions noted are these: time 140.0 min. The gist of the method: as §1

In test [4] the test system is MDA-MB-231. The test is described as follows: Antimigratory activity against human MDA-MB-231 cells after 24 hrs by inverted microscopic based Wound healing assay. Format: functional, cell-based. To be noted: dose 0.25-1 µM. The gist of the method: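 Cells grown to confluence and scratched with a sterile pipette tip, or placed at 1×10^5 cells in serum-free DMEM with 0.1% […] in the upper part of Matrigel-coated Boyden chambers over DMEM with 10% FBS. Compound treatment for 24 h at 37 °C. Read-out is wound distance from images or the count of invaded cells on the lower filter face after fixing and staining. Data given as means ± SD.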

Test [5] has as its target Serine/threonine-protein kinase PAK 6 (Homo sapiens) (UniProt Q9NQU5). Nature of the test: Inhibtion of full length recombinant human N-terminal GST/His6-tagged PAK6 expressed in sf9 insect cells assessed as residual activity at 0.1 uM using tetra LRRWSLG as substrate preincubated for 20 min followed by [gamma33P]ATP addition and measured after 120 mins by Hotspot assay relative to control. The conditions noted are these: time 140.0 min. The gist of the method: as §1

Test [6] concerns the target T1, Serine/threonine-protein kinase PAK 1 (Homo sapiens, UniProt Q13153). Nature of the test: Inhibition of PAK1 phosphorylation at ser144 residue in human MDA-MB-231 cells after 1 to 24 hrs by Western blot analysis. Format: cell-based. The conditions noted are these: dose 2.5-20 µM, time 1-24 hrs. A digest of the protocol: (§2)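 Whole-cell extracts made from 1×10^6 treated cells in RIPA buffer (50 mM Tris/HCl pH 7.4, 150 mM NaCl, 1% NP-40, 0.25% deoxycholate, 1 mM EDTA, protease inhibitors). Proteins separated by SDS-PAGE, blotted to PVDF and blocked in 5% milk in TBS-T. Membranes probed for PAK1, phospho-PAK1 Ser144, Snail and actin, with β-actin as loading control. ECL detection.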
For orientation: In western blotting, separated proteins are transferred to a membrane and probed.

In test [7] the target is Serine/threonine-protein kinase PAK 3 (Homo sapiens) (UniProt O75914). Nature of the test: Inhibtion of full length recombinant human N-terminal GST/His6-tagged PAK3 expressed in sf9 insect cells assessed as residual activity at 0.1 uM using tetra LRRWSLG as substrate preincubated for 20 min followed by [gamma33P]ATP addition and measured after 120 mins by Hotspot assay relative to control. The conditions noted are these: time 140.0 min. A digest of the protocol: as §1
Chain of Serine/threonine-protein kinase PAK 3 (Homo sapiens) (O75914 whole entry, looked up): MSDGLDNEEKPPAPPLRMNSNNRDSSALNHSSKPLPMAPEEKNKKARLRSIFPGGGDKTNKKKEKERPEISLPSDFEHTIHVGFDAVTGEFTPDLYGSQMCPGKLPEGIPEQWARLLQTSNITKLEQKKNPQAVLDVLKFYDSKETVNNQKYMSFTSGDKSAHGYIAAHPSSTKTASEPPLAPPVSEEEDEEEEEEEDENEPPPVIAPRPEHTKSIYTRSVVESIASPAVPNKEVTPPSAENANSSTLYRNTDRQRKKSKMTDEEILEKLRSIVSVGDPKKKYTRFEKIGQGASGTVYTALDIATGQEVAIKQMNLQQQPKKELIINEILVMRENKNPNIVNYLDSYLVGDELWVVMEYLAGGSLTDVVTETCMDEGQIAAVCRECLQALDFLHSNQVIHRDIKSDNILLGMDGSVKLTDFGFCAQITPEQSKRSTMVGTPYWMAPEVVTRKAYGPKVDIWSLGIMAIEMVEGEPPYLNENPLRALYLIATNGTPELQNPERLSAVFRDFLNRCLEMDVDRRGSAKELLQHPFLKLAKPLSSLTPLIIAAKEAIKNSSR

The target in test [8] is T2, Serine/threonine-protein kinase PAK 4 (Homo sapiens, UniProt O96013). The test is described as follows: Inhibtion of full length recombinant human N-terminal GST/His6-tagged PAK4 expressed in baculovirus infected sf9 insect cells assessed as residual activity at 0.1 uM using tetra LRRWSLG as substrate preincubated for 20 min followed by [gamma33P]ATP addition and measured after 120 mins by Hotspot assay relative to control. The conditions noted are these: time 140.0 min. The gist of the method: as §1

Test [9] addresses Mitogen-activated protein kinase 14 (Homo sapiens) (UniProt Q16539). Nature of the test: Inhibition of P38alpha (unknown origin) assessed as residual activity at 0.1 uM preincubated for 20 min followed by [gamma33P]ATP addition and measured after 120 mins by Hotspot assay relative to control. The conditions noted are these: time 140.0 min. The gist of the method:
as §1

Test [10] has as its target T2, Serine/threonine-protein kinase PAK 4. The test is described as follows: Inhibition of full length recombinant human N-terminal GST/His6-tagged PAK4 expressed in baculovirus infected sf9 insect cells using tetra LRRWSLG as substrate preincubated for 20 min followed by [gamma33P]ATP addition and measured after 120 mins by Hotspot assay.
The target in test [11] is Aurora kinase A (Homo sapiens) (UniProt O14965). The test is described as follows: Inhibition of AuroraA (unknown origin) assessed as residual activity at 0.1 uM preincubated for 20 min followed by [gamma33P]ATP addition and measured after 120 mins by Hotspot assay relative to control. To be noted: time 140.0 min. The gist of the method:
as §1

For test [12], the target named is Tyrosine-protein kinase Lck (Homo sapiens) (UniProt P06239). The test is described as follows: Inhibition of LCK (unknown origin) assessed as residual activity at 0.1 uM preincubated for 20 min followed by [gamma33P]ATP addition and measured after 120 mins by Hotspot assay relative to control. To be noted: time 140.0 min. A digest of the protocol: as §1
Chain of Tyrosine-protein kinase Lck (Homo sapiens) (P06239 2-509 limits assumed): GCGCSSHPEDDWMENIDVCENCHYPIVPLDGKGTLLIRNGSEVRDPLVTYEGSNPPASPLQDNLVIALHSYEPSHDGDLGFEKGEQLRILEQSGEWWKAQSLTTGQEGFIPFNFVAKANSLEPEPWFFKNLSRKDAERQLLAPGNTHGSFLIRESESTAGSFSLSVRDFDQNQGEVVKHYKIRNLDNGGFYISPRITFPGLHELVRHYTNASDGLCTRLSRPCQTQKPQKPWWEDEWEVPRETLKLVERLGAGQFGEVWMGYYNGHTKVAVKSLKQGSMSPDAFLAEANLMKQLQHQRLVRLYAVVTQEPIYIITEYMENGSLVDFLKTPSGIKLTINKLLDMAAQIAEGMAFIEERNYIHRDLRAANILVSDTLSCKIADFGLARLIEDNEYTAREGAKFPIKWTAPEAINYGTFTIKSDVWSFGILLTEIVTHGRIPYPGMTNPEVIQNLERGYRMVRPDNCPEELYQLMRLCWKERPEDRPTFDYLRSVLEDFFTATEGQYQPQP
The target in test [13] is Mitogen-activated protein kinase 3 (Homo sapiens) (UniProt P27361). The test is described as follows: Inhibition of ERK1 (unknown origin) assessed as residual activity at 0.1 uM preincubated for 20 min followed by [gamma33P]ATP addition and measured after 120 mins by Hotspot assay relative to control. The conditions noted are these: time 140.0 min. A digest of the protocol:
as §1

For test [14], the target named is ALK tyrosine kinase receptor (Homo sapiens) (UniProt Q9UM73). The test is described as follows: Inhibition of ALK (unknown origin) assessed as residual activity at 0.1 uM preincubated for 20 min followed by [gamma33P]ATP addition and measured after 120 mins by Hotspot assay relative to control. To be noted: time 140.0 min. The gist of the method: as §1
Chain of ALK tyrosine kinase receptor (Homo sapiens) (Q9UM73 19-1620 limits assumed): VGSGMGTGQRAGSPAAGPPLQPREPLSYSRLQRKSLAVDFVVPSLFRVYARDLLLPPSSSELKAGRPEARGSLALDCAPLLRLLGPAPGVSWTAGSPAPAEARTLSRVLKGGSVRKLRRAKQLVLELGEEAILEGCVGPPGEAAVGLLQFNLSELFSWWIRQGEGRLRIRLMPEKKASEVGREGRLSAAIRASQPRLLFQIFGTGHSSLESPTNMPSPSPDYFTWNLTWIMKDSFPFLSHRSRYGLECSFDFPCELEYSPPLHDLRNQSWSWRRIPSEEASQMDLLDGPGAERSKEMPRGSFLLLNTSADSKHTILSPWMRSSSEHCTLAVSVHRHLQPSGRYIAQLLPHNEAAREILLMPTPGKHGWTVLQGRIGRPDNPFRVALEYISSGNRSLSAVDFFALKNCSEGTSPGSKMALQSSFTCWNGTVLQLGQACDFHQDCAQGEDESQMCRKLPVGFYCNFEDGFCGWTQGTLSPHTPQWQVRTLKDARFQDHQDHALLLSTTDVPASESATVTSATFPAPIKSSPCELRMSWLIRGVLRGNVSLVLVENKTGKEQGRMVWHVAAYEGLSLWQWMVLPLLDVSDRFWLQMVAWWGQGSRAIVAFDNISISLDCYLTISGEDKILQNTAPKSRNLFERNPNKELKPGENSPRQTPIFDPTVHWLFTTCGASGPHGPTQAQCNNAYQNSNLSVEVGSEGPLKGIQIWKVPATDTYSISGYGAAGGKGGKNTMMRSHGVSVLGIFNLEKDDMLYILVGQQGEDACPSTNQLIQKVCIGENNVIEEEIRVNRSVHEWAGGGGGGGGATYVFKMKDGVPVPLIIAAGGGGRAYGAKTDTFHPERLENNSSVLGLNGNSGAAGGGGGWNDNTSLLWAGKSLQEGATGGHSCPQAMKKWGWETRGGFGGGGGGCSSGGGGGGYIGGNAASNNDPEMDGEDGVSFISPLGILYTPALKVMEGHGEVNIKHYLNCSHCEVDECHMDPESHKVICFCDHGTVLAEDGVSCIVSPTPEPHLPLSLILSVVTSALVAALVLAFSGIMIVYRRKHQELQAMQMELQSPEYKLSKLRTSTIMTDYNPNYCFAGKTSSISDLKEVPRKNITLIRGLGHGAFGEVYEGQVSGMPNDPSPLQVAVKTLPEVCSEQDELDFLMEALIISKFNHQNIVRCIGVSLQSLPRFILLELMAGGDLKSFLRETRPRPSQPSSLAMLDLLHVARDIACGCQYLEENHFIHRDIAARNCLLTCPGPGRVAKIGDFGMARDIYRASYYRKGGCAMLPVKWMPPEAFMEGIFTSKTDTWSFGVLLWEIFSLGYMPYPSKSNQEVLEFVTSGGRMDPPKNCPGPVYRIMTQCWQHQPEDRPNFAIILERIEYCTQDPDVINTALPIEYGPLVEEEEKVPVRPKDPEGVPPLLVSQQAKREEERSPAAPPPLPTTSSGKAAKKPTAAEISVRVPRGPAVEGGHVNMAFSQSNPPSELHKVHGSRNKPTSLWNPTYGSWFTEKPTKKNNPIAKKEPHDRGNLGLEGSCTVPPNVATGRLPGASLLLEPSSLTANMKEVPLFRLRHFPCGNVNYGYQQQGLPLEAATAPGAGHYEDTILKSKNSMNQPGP
In test [15] the target is T1, Serine/threonine-protein kinase PAK 1. Nature of the test: Inhibition of full length recombinant human N-terminal GST/His6-tagged PAK1 expressed in sf9 insect cells assessed as residual activity at 0.1 uM using tetra LRRWSLG as substrate preincubated for 20 min followed by [gamma33P]ATP addition and measured after 120 mins by Hotspot assay relative to control. To be noted: time 140.0 min. A digest of the protocol:
as §1

For test [16] the target is unchanged. Nature of the test: Inhibition of PAK1 in human MDA-MB-231 cells assessed as reduction in snail protein expression at 2.5 to 20 uM after 1 to 24 hrs by Western blot analysis. It counts as cell-based. The conditions noted are these: dose 2.5-20 µM, time 1-24 hrs. A digest of the protocol: as §2

Structures are written as SMILES. Active and inactive are the calls of the source. The calls are words filed in the database; no cut-off is given here.

T1 sequence (Q13153 whole entry): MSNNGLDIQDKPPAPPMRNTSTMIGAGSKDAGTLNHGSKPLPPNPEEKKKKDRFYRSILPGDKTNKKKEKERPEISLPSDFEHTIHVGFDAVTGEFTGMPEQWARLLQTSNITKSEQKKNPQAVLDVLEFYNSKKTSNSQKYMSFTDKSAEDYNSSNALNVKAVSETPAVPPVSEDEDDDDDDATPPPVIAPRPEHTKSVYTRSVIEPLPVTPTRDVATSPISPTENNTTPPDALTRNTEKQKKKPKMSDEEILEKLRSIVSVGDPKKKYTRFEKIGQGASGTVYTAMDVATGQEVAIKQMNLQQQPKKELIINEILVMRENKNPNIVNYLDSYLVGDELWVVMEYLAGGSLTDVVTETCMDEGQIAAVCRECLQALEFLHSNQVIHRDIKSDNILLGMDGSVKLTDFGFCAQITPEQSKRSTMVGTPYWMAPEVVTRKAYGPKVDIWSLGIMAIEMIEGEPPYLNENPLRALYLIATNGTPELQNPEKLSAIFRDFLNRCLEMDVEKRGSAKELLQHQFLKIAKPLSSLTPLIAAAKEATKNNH
Chain of Aurora kinase A (Homo sapiens) (O14965 whole entry): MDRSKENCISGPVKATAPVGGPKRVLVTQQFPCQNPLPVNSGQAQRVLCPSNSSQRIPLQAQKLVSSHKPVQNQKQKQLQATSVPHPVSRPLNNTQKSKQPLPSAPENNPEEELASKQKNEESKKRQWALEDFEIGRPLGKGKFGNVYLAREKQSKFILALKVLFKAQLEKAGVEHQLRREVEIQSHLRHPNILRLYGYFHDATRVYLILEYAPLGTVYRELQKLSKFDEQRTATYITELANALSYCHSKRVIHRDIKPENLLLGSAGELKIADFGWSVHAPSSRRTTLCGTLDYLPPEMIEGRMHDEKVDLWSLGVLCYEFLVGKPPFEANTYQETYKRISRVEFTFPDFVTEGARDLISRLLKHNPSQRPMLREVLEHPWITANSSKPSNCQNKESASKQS
Chain of Mitogen-activated protein kinase 14 (Homo sapiens) (Q16539 whole entry): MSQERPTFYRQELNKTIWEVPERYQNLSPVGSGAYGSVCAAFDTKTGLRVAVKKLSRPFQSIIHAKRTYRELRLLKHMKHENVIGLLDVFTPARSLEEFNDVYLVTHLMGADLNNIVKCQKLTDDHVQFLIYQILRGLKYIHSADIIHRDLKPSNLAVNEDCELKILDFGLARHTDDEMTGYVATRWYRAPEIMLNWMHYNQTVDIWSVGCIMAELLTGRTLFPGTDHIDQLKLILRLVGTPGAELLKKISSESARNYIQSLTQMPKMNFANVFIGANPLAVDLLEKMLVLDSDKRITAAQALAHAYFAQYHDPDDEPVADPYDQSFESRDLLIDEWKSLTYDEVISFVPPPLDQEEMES
Chain of Mitogen-activated protein kinase 3 (Homo sapiens) (P27361 whole entry): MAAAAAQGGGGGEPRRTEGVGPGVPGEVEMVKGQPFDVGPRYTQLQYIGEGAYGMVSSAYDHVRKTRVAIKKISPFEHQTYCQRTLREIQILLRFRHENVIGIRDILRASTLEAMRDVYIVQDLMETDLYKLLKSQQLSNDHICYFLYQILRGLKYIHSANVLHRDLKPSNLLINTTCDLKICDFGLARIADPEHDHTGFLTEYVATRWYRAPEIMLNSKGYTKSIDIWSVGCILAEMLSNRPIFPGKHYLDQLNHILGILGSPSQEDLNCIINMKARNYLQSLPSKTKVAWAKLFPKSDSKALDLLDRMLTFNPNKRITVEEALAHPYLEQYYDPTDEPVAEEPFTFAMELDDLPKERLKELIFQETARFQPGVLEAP
Chain of Serine/threonine-protein kinase PAK 6 (Homo sapiens) (Q9NQU5 whole entry, looked up): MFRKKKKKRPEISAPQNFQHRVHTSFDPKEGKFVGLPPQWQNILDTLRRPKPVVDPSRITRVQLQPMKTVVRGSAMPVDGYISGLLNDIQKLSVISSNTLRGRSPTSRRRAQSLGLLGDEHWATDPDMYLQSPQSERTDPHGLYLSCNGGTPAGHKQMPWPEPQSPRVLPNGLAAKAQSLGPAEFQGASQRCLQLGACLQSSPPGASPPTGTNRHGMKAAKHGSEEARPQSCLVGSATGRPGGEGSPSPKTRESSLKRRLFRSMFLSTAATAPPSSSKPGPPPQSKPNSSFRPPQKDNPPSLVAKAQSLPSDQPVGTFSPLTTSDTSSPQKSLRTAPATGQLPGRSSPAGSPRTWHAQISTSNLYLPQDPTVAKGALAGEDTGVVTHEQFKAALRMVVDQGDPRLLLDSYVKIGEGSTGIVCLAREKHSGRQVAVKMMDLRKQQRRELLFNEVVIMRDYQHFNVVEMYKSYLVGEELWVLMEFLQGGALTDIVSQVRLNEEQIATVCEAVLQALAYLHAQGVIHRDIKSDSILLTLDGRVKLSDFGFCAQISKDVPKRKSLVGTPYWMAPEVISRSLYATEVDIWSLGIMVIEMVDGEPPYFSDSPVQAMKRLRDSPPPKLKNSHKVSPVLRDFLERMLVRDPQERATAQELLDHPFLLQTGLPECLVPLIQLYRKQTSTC

One may read the IC50 as the concentration needed to halve the response being measured. Take `Cc1cccn(-c2ccc(-c3ccc4c(C(=O)NCc5ccncc5)n[nH]c4c3)c(Cl)c2)c1=O`: the Activity in test [1] was 88.4%; in test [2], 89.3%; in test [3] it was 99.2%; in test [4], “Dose-dependent effect”; in [5], 80%; in [7] it was 33.9%. In addition, the Activity is 104% in [8]; 78% in test [9]; 87.8% in [11]; 88.6% in test [12]; 99% in test [13]; 97% in test [14]. Besides, the Activity in test [15] was found to be 27.6%. Further, the inhibition result in test [6] was “Dose-dependent effect”. Besides, in [10], the IC50 is above 10 µM. Moreover, in [16], the inhibition result is “Active”.
